In assay [1] the target is Epidermal growth factor receptor (Homo sapiens, UniProt P00533). Briefly: Concentration required to inhibit phosphorylation of isolated human epidermal growth factor tyrosine kinase receptor by 50%.
The target in assay [2] is T1, Platelet-derived growth factor receptor (Homo sapiens, UniProt P09619+P16234). Nature of the assay: Inhibition of human PDGF receptor phosphorylation; 0.1-0.6. It is filed as protein-complex assay. Put shortly: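 Receptor from quiescent NIH 3T3 cell lysates (24 h in 0.5% calf serum before lysis), stimulated with 10 ng/mL PDGF for 30 min at 4 °C, then immunoprecipitated with anti-PDGF receptor antibody on Protein A beads. Compound pre-incubated 10 min at 4 °C in 50 mM Tris, 10 mM MnCl2, pH 7.5. At least two dose-response assays per compound.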

Assay [3] deals with T1, Platelet-derived growth factor receptor. Nature of the assay: Inhibition of human PDGF receptor phosphorylation; 2-8. It is filed as protein-complex assay. In short, it runs like this:
(§1)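 PDGF receptor from NIH 3T3 cell lysates (cells made quiescent 24 h in 0.5% calf serum), stimulated with 10 ng/mL PDGF for 30 min at 4 °C and immunoprecipitated on Protein A beads. Each compound ran in at least two dose-response assays.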

The target is the same in assay [4]. Briefly: Concentration required to inhibit phosphorylation of isolated human PDGF receptor by 50%; 0.3-1. It is filed as protein-complex assay. In short, it runs like this: as §1
Assay [5] has the same target. Nature of the assay: Inhibition of human PDGF receptor phosphorylation; 0.003-0.005. It is filed as protein-complex assay.

Molecules are shown by their SMILES. Bounds are passed on as bounds.

Epidermal growth factor receptor, sequence (P00533 whole entry): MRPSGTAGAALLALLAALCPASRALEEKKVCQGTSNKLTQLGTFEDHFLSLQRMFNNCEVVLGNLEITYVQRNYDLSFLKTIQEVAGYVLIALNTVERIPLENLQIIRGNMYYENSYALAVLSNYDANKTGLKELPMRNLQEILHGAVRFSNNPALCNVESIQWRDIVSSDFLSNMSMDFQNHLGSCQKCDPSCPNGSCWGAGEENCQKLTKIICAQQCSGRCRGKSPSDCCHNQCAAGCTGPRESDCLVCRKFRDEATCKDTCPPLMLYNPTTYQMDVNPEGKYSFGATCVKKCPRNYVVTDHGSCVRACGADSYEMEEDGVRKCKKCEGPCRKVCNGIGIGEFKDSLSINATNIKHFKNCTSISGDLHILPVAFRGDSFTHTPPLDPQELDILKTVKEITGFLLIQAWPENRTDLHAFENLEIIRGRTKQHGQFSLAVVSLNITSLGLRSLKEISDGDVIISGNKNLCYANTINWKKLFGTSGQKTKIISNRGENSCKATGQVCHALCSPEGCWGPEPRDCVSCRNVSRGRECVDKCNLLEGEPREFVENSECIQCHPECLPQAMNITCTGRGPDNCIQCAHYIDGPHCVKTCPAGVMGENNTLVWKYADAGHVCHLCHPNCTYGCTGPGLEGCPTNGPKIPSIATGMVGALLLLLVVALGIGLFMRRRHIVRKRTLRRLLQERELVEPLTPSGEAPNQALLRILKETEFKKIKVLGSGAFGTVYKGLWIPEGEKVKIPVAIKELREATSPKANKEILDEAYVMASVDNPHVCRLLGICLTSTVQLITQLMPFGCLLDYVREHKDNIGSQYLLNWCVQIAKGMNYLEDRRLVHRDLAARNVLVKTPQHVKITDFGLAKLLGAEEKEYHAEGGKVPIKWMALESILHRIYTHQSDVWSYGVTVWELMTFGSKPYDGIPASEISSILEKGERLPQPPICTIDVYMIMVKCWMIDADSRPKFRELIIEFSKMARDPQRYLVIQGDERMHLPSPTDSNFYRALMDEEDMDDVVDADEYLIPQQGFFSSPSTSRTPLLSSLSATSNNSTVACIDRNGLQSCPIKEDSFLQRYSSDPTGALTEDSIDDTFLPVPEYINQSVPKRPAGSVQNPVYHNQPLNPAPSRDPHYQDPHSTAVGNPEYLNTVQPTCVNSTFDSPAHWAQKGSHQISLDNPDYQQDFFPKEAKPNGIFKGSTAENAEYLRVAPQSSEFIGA

In the case of `COc1cc2cc(-c3c[nH]c4ccccc34)cnc2cc1OC`, the IC50 – broadly, the concentration that inhibits the measured activity by half – is > 20 µM in assay [1] and 0.6 µM in assay [2].

As to `c1ccc2ncc(-c3c[nH]c4ccccc34)cc2c1`, the half-maximal inhibitory concentration (IC50) in assay [1] is > 20 µM; in assay [3], 8 µM.

Turning to `COc1cc2cc(C#CC3CCCCC3)cnc2cc1OC`, the values for the IC50 in assay [1] and in assay [4] were > 20 µM and 1 µM, respectively.

`COc1ccc(-c2cnc3cc(OC)c(OC)cc3c2)cc1F`: the IC50 was > 20 µM in assay [1] and 0.005 µM in assay [5].

Source of the values: ChEMBL document CHEMBL1127568, “A new series of PDGF receptor tyrosine kinase inhibitors: 3-substituted quinoline derivatives” (J Med Chem, 1994).
